In ChEMBL document CHEMBL2331509, “Design, synthesis, characterization and anti-inflammatory evaluation of novel pyrazole amalgamated flavones” (2013):

Columns and labels:
[1] = tested on: Mus musculus; test: Antiinflammatory activity in mouse assessed as inhibition of acetic acid-induced vascular permeability by measuring Evan's blue dye leakage at 100 mg/kg, po administered 1 hr before acetic acid challenge measured after 30 mins; assay type: functional
In short: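 Mice, n=6 per group, were dosed orally at 100 mg/kg; the vehicle was 2% gum acacia at 10 mL/kg. After 1 h they received 0.25 mL of 0.6% v/v acetic acid i.p., then immediately 10% w/v Evans blue at 10 mL/kg i.v. by tail vein. After 30 min they were killed with ether. The viscera were irrigated with 5 mL saline; the perfusate was filtered, made up to 10 mL, and dye read at 620 nm.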

[2] = tested on: Rattus norvegicus; test: Antiinflammatory activity in Wistar rat assessed as inhibition of carrageenan-induced paw volume at 100 mg/kg, po measured after 6 hrs of carrageenan challenge (reference value: 1.69 +/- 0.08 ml); assay type: functional
[3] = tested on: Rattus norvegicus; test: Antiinflammatory activity in Wistar rat assessed as inhibition of carrageenan-induced paw volume at 100 mg/kg, po measured after 1 hr of carrageenan challenge (reference value: 0.94 +/- 0.05 ml); assay type: functional
[4] = tested on: Rattus norvegicus; test: Antiinflammatory activity in Wistar rat assessed as inhibition of carrageenan-induced paw volume at 100 mg/kg, po measured after 3 hrs of carrageenan challenge (reference value: 1.17 +/- 0.1 ml); assay type: functional
[5] = target: T1, Prostaglandin G/H synthase 1 (Ovis aries) (UniProt P05979); test: Inhibition of ovine COX1 assessed as appearance of oxidized N,N,N,N'- tetramethyl-p-phenylenediamine at 100 uM
T1 sequence (whole entry): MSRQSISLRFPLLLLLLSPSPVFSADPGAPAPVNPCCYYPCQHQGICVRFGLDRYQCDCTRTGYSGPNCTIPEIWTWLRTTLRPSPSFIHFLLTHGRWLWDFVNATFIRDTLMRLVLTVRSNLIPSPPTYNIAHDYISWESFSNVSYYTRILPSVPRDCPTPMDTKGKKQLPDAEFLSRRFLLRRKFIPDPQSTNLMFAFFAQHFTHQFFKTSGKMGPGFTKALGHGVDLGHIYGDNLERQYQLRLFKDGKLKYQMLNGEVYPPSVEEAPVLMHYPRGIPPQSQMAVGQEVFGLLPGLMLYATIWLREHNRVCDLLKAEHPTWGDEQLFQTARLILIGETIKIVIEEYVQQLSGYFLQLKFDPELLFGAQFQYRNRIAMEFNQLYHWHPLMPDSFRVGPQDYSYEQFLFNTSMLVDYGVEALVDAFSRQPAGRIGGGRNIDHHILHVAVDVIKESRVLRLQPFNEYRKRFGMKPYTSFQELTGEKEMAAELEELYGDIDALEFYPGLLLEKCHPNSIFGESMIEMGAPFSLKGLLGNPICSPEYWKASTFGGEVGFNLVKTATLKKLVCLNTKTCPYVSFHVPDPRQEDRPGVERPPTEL
In short: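 Colorimetric ovine COX screening kit. The reaction held assay buffer, heme, COX-1 enzyme and test sample at 100 µM. The COX peroxidase activity was followed by the appearance of oxidized TMPD at 590 nm. Inhibition was calculated as (1 − T/C)×100, where C is the absorbance of the uninhibited well.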

Row | inhibition [5] [%] | Compound | inhibition in vivo at 100 mg/kg [1] [%] | Activity [2] [mL] | Activity [3] [mL] | Activity [4] [mL]
1 | – | COc1ccc2c(c1)c(CC(=O)O)c(C)n2C(=O)c1ccc(Cl)cc1 [INDOMETHACIN] | 70.4 | 0.78 | 0.86 | 0.95
2 | 54.1 | COc1cc(OC)c2c(=O)cc(-c3ccccc3)oc2c1-c1ccnn1C | – | 1.22 | 0.77 | 0.91
3 | 48.4 | COc1ccc(-c2cc(=O)c3c(OC)cc(OC)c(-c4ccnn4C)c3o2)cc1OC | 68.2 | 0.99 | 0.79 | 0.96
4 | 46.1 | COc1cc(OC)c2c(=O)cc(-c3ccc(Cl)cc3Cl)oc2c1-c1ccnn1C | – | 1.32 | 0.89 | 1.11
5 | 54.1 | COc1cc(OC)c2c(=O)cc(-c3ccc(F)cc3)oc2c1-c1ccnn1C | 51.9 | 1.17 | 0.76 | 1.05
6 | 60 | COc1cc(OC)c2c(=O)cc(-c3cccs3)oc2c1-c1ccnn1C | – | 1.55 | 0.91 | 1.18
7 | 51.6 | COc1cc(OC)c2c(=O)cc(-c3ccc4c(c3)OCO4)oc2c1-c1ccnn1C | 25.3 | 1.07 | 0.86 | 0.92
8 | 54.1 | COc1cc(OC)c2c(=O)cc(-c3ccc(Br)cc3)oc2c1-c1ccnn1C | 35.1 | 1.11 | 0.81 | 0.99
9 | 47.4 | COc1cc(OC)c2c(=O)cc(-c3cccc([N+](=O)[O-])c3)oc2c1-c1ccnn1C | 33.3 | 1.02 | 1.04 | 1
10 | 45.7 | COc1cc(OC)c(-c2cc(=O)c3c(OC)cc(OC)c(-c4ccnn4C)c3o2)c(OC)c1 | 72.3 | 0.97 | 0.83 | 0.95
11 | 51.6 | COc1cc(OC)c2c(=O)cc(-c3ccc(F)cc3F)oc2c1-c1ccnn1C | – | 1.44 | 0.78 | 1.01
12 | 52.8 | COc1cc(OC)c2c(=O)cc(-c3ccc(F)c(F)c3)oc2c1-c1ccnn1C | – | 1.2 | 0.79 | 0.99
13 | 20.4 | COc1cc(OC)c2c(=O)cc(-c3ccco3)oc2c1-c1ccnn1C | 60.5 | 0.88 | 0.87 | 0.94
14 | 48.9 | COc1cc(OC)c2c(=O)cc(-c3c(Cl)cccc3Cl)oc2c1-c1ccnn1C | 57.8 | 1.01 | 0.79 | 1.46
15 | 52.2 | COc1cc(OC)c2c(=O)cc(-c3c(F)cccc3F)oc2c1-c1ccnn1C | – | 1.44 | 0.88 | 1.24
